Common to all, as to format: physicochemical
The nature of data set [1]: Glutathione reactivity assessed as thiol reactivity rate constant at 250 uM up to 72 hrs by HPLC-MS or NMR analysis. Further details: unit not given beside the values. In outline:
(§1)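 Fragment 250 µM mixed with 5 mM glutathione in PBS pH 7.4 containing 5% acetonitrile, with 100 µM indoprofen as internal standard. For fragments not detectable at 250 µM, levels were reversed (5 mM fragment, 250 µM GSH). Internal-standard-corrected AUCs were fitted by OLS linear regression. k_GSH = k_eff − k_deg, and t1/2 = ln2/k_GSH.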

Data set [2] in a line: Glutathione reactivity assessed as half life at 250 uM up to 72 hrs by HPLC-MS or NMR analysis. The conditions noted are these: gsh. The procedure, abridged: as §1
The nature of data set [3]: Stability of the compound assessed as half life for degradation.

As for `N#Cc1cnccn1`, in data set [1], the K is 0.0314. Further, in data set [2], the t1/2 came out at 22.5 h. In data set [3], the half-life (usually how long it takes for the measured level to halve) is > 1 h.

In the case of `C#CCn1ccnc1`, the K in data set [1] was 0.0144. In addition, in data set [2], the t1/2 stood at 48 h. Further, in data set [3], the half-life was > 1 h.

Take `N#Cc1cccnc1`: in data set [1], the K is listed as 0.0176. Also, the t1/2 in data set [2] was 41 h. The half-life in data set [3] is > 1 h.

With `Ic1nccs1`, the K in data set [1] is reported as 0.7872. For the same compound, in data set [2], the t1/2 turned out to be 0.9 h. The half-life in data set [3] was > 1 h.

In the case of `Ic1ncco1`, the K in data set [1] was found to be 6.0573. Further, in data set [3], the half-life was > 1 h.

On to `Ic1ncc[nH]1`, for which, in data set [1], the K is recorded as 0.116. Moreover, the t1/2 in data set [2] came out at 6 h. Also, the half-life in data set [3] was > 1 h.

On to `N#Cc1ccncc1` [ISONICOTINONITRILE], for which the K in data set [1] is reported as 0.8837. Moreover, the t1/2 in data set [2] stood at 0.8 h. Besides, in data set [3], the half-life was > 1 h.

As for `Brc1cncs1`, in data set [1], the K is listed as 0.011. Also, the t1/2 in data set [2] was found to be 63 h. The half-life in data set [3] was > 1 h.

(Values after ChEMBL document CHEMBL4480360, “Design and characterization of a heterocyclic electrophilic fragment library for the discovery of cysteine-targeted covalent inhibitors” (Medchemcomm, 2019).)
